Read-outs that look alike come from different tables or passages of the source.
Key:
[1] = test system: RGC-5 cells; experiment: NMDA / glutamate excitotoxicity model; assay type: cell-based, mouse; conditions: native and SS-differentiated; up to 5 mM, up to 48 hrs; data not shown
[2] = test system: RGC-5 cells; experiment: Staurosporine differentiation and morphology of RGC-5 cells; assay type: cell-based, mouse
[3] = test system: RGC-5 cells; experiment: Induction of apoptosis and probe activation by cytotoxic agents; assay type: cell-based, mouse
[4] = test system: retinal ganglion cell apoptosis; conditions: directly applied into the vitreous humor; models of RGC degeneration; ref [6],[10]; cited from earlier work
[5] = biological target: T1, caspase 3 (Homo sapiens, UniProt P42574); experiment: Caspase 3 probe cleavage; assay type: biochemical; conditions: HEPES buffer pH 7.4, 10 mM DTT, 37°C, 640/680 nm
T1 sequence (P42574 29-175 limits assumed): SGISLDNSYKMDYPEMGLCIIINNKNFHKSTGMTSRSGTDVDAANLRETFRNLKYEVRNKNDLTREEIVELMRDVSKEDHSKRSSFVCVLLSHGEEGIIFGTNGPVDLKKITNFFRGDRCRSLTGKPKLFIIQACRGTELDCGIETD
T1 sequence (P42574 176-277 limits assumed): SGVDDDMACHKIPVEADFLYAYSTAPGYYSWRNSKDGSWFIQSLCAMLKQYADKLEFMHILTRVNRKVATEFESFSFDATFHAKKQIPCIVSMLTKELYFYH
Summary of the method: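 Human recombinant caspase 3 (E. coli-expressed; 50 U, 1.4 × 10−6 mg) is pre-equilibrated for 10 min at 37°C in the stated buffer with 0.1% CHAPS, 10% glycerol and 1 mM EDTA. Quenched test compound (2 µM solution) is added, and fluorescence is read continuously for 30 min at 37°C. Signals are background-subtracted and normalized to enzyme mass. Initial 0–5 min rates come from linear fits; Km and kcat come from nonlinear regression of cleavage rates.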

[6] = in vivo; cited from earlier work
[7] = test system: RGC-5 cells; assay type: cell-based, mouse; conditions: FITC-annexin V; compared to 3 with Alexa Fluor 647-annexin V; data not shown
Summary of the method: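 RGC-5 cells are grown in phenol-free DMEM with 10% FBS at 37°C and 5% CO2. They are given 5 µM staurosporine in growth medium for 3 h, then co-incubated for 30 min with up to 10 µM quenched test compound plus FITC-annexin V. Propidium iodide (500 nM) is added for 5 min. Cells are rinsed three times in phenol-free medium and imaged by fluorescence microscopy.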

[8] = test system: RGC-5 cells; experiment: Non-target activation in healthy cells, LysoTracker co-localization; assay type: cell-based, mouse
[9] = Figures 5–7, S9, S10 (ionomycin), Figure 6 (SS), doxorubicin data not shown

CN[C@H](CC(=O)O)C(=O)O [NMDA]
loss in viability [1]: no loss in viability

CN[C@@H]1C[C@H]2O[C@@](C)([C@@H]1OC)n1c3ccccc3c3c4c(c5c6ccccc6n2c5c31)C(=O)NC4 [SS, staurosporine]
time to differentiation morphology ([2]; 0.5 µM SS, 37°C, bright field microscopy): ≤ 1 hour | time to completion of morphological changes ([2]; SS, room temperature): approximately 2 hours | toxic concentration (blebbing and disruption of neurite morphology) ([2]; concentrations exceeding the value): exceeding 2 µM | apoptosis and probe activation upon treatment [3, 9]: readily observed

COc1cccc2c1C(=O)c1c(O)c3c(c(O)c1C2=O)C[C@@](O)(C(=O)CO)C[C@@H]3O[C@H]1C[C@H](N)[C@H](O)[C@H](C)O1 [doxorubicin]
apoptosis and probe activation upon treatment [3]: readily observed

C[C@H](CCC(=O)O)C[C@H](C)C[C@H](C)C(=O)/C=C(\O)[C@H](C)C[C@H](C)C/C=C/[C@@H](C)[C@@H](O)[C@@H](C)[C@@H](O)C[C@@H]1CC[C@@](C)([C@H]2CC[C@@](C)([C@@H](C)O)O2)O1 [ionomycin]
apoptosis and probe activation upon treatment [3, 9]: readily observed

(kkkrkv) linked to a cleavage sequence consisting of L amino acids (KDEVDAPC) [compound 1]
detection of RGC apoptosis in vivo [4]: detect RGC apoptosis in models of RGC degeneration in vivo | kcat/Km [5]: 435 (FU min^−1 µM^−1)/nM | systemic toxicity [6]: without the systemic toxicity of the HIV-1 Tat sequence | coincidence of probe activation with annexin V binding [7]: Identical results | probe signal in healthy cells ([8]; 2 hr exposure, fluorescence microscopy): no significant probe signal | Pearson’s coefficient, LysoTracker compartments and activated probe ([8]; SS-differentiated RGC-5 cells, 3 hrs): 0.612 | punctate probe signal in LysoTracker-labeled compartments ([8]; healthy native and SS-differentiated RGC-5 cells, 3 hrs): delayed appearance of punctate signal | Pearson’s coefficient, LysoTracker compartments and activated probe ([8]; native RGC-5 cells, 3 hrs): 0.566
